Experimental data reported in ChEMBL document CHEMBL1148435, “N,N-dialkyl-4-[(8-azabicyclo[3.2.1]-oct-3-ylidene)phenylmethyl]benzamides, potent, selective delta opioid agonists” (Bioorg Med Chem Lett, 2004).

Key:
[1] = biological target: T1, Delta-type opioid receptor (Homo sapiens, UniProt P41143); assay: Binding affinity for delta opioid receptor
[2] = biological target: T1, Delta-type opioid receptor; assay: Efficacy relative to stimulation of [35S]GTP-gamma-S, binding by SNC80 was calculated for human delta opioid receptor; type: functional
[3] = tested on: Mus musculus; assay: Antinociceptive activity was assessed using the mouse abdominal irritant test (MAIT), at a dose of 150 uM/Kg (po); type: functional, Abdomen
Summary of the method: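 Mice were dosed orally, 15 mice per compound, in the abdominal irritant test for antinociception, and watched for convulsions.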

[4] = biological target: T1, Delta-type opioid receptor; assay: Effective concentration against stimulation of [35S]GTP-gamma-S, binding in CHO cells transfected with the human opioid receptor delta 1; type: functional, cell-based
Summary of the method: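 Agonist function was read as compound-stimulated [35S]GTPγS binding in CHO cells transfected with the human δ opioid receptor. The method was adapted from one used for bradykinin receptor signal transduction.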

[5] = biological target: Mu-type opioid receptor (Homo sapiens, UniProt P35372); assay: Binding affinity for mu opioid receptor
Chain of Mu-type opioid receptor (P35372 whole entry): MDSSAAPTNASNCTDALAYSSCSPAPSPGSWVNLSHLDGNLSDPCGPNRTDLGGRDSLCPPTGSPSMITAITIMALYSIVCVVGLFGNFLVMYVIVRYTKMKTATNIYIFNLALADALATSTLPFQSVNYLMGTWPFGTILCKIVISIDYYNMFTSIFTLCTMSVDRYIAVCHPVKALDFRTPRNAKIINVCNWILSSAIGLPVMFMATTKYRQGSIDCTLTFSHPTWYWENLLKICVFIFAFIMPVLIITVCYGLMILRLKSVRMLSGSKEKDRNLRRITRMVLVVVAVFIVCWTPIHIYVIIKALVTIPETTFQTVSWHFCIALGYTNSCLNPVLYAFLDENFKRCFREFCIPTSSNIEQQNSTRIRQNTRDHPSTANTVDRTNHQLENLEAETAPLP

T1 sequence (P41143 whole entry): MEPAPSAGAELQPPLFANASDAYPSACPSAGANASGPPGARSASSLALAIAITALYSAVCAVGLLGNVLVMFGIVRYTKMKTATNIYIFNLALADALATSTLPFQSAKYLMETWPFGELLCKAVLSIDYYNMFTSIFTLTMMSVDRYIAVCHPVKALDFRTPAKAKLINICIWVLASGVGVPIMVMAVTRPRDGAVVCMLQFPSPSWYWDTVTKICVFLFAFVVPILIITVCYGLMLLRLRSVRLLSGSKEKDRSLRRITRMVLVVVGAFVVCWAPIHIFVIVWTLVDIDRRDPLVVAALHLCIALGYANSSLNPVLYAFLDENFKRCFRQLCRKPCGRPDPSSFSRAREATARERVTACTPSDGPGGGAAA

Compound | Ki [1] [nM] | Relative efficacy [2] | Inhibition [3] [%] | EC50 [4] [nM] | Ki [5] [nM]
C=CCN1[C@@H]2CC[C@H]1C/C(=C(\c1ccccc1)c1ccc(C(=O)N(CC)CC)cc1)C2 | 0.025 | 1.05 | 100 | 0.5 | 322
CCN(CC)C(=O)c1ccc(C(=C2CC3CCC(C2)N3CCC2CCCCC2)c2ccccc2)cc1 | 1.36 | 0.92 |  | 228 | 451
C=C(C)CN(CC)C(=O)c1ccc(/C(=C2\C[C@H]3CC[C@@H](C2)N3CCc2ccccc2)c2ccccc2)cc1 | 2.94 | 0.9 | 33 | 1080 | 229
CCN(CC)C(=O)c1ccc(C(=C2CC3CCC(C2)N3C)c2ccc(OC)cc2)cc1 | 3.5 | 0.85 |  | 27 | 1500
CCN(CC)C(=O)c1ccc(/C(=C2/C[C@H]3CC[C@@H](C2)N3CCc2ccccc2)c2ccccc2)cc1 | 42.1 | 0.88 | 90 | 1390 | 317
CCN(CC)C(=O)c1ccc(C(=C2CC3CCC(C2)N3Cc2ccc3c(c2)OCO3)c2ccccc2)cc1 | 0.01 |  | 40 | 0.2 | 22.4
CC1CCCC(C)N1C(=O)c1ccc(/C(=C2\C[C@H]3CC[C@@H](C2)N3CCc2ccccc2)c2ccccc2)cc1 (stereo partly specified) | 11 |  |  | 10000 | 571
CCN(CC)C(=O)c1ccc(C(=C2CC3CCC(C2)N3CC(=O)c2ccccc2)c2ccccc2)cc1 | 6.31 | 0.68 |  | 173 | 9640
CCN(CC)C(=O)c1ccc(C(=C2CC3CCC(C2)N3C)c2ccc(O)cc2)cc1 | 1.89 | 0.86 |  | 9 | 194
CC(C)N(C(=O)c1ccc(C(=C2CC3CCC(C2)N3CCc2ccccc2)c2ccccc2)cc1)C(C)C | 49 | 0.92 |  | 5040 | 103
CCN(CC)C(=O)c1ccc(C(=C2CC3CCC(C2)N3C)c2cccc(O)c2)cc1 | 0.6 | 0.87 |  | 3 | 727
CCN(CC)C(=O)c1ccc(C(=C2CC3CCC(C2)N3CCc2c[nH]c3ccccc23)c2ccccc2)cc1 | 3.48 | 0.91 |  | 16 | 337
CCN(CC)C(=O)c1ccc(/C(=C2\C[C@H]3CC[C@@H](C2)N3CCc2ccccc2)c2ccccc2)cc1 | 0.24 | 0.82 | 100 | 34 | 72.3
CCCN(CCC)C(=O)c1ccc(C(=C2CC3CCC(C2)N3CCc2ccccc2)c2ccccc2)cc1 | 7.39 | 0.82 |  | 3560 | 644
CCN(CC)C(=O)c1ccc(C(=C2CC3CCC(C2)N3C)c2cccc(OC)c2)cc1 | 5.9 | 0.87 |  | 65 | 693
COCCN(CCOC)C(=O)c1ccc(C(=C2CC3CCC(C2)N3CCc2ccccc2)c2ccccc2)cc1 | 16.6 | 0.71 |  | 403 | 294

Compound | Ki [1] [nM] | Relative efficacy [2] | Inhibition [3] [%] | EC50 [4] [nM] | Ki [5] [nM]
CCN(CCO)C(=O)c1ccc(C(=C2CC3CCC(C2)N3CCc2ccccc2)c2ccccc2)cc1 | 3.2 | 0.77 |  | 548 | 291
O=C(c1ccc(C(=C2CC3CCC(C2)N3CCc2ccccc2)c2ccccc2)cc1)N1CCOCC1 | 35.2 | 0.76 |  | 350 | 237
CCN(CC)C(=O)c1ccc(/C(=C2\C[C@H]3CC[C@@H](C2)N3)c2ccccc2)cc1 | 0.023 | 1.02 | 86.7 | 1.8 | 855
CCN(CC)C(=O)c1ccc(C(=C2CC3CCC(C2)N3)c2ccc(O)cc2)cc1 | 0.58 | 0.96 | 26.7 | 5 | 442
C=CCN1[C@@H]2CC[C@H]1C/C(=C(/c1ccccc1)c1ccc(C(=O)N(CC)CC)cc1)C2 | 0.32 | 0.83 | 100 | 177 | 4400
O=C(c1ccc(C(=C2CC3CCC(C2)N3CCc2ccccc2)c2ccccc2)cc1)N1CCCC1 | 24.1 | 0.86 |  | 1460 | 276
CCN(CC)C(=O)c1ccc(C(=C2CC3CCC(C2)N3CCc2ccc(F)cc2)c2ccccc2)cc1 | 2.62 | 0.76 | 26.7 | 27 | 393
CCN(CC)C(=O)c1ccc(C(=C2CC3CCC(C2)N3CCOc2ccccc2)c2ccccc2)cc1 | 0.38 | 0.84 |  | 623 | 630
CCN(CC)C(=O)c1ccc(/C(=C2/C[C@H]3CC[C@@H](C2)N3)c2ccccc2)cc1 | 0.36 | 1 | 86.7 | 53 | 2310
CCN(CC)C(=O)c1ccc(C(=C2CC3CCC(C2)N3CCc2cccs2)c2ccccc2)cc1 | 13.1 | 0.78 |  | 1350 | 1280
CCCN1C2CCC1CC(=C(c1ccccc1)c1ccc(C(=O)N(CC)CC)cc1)C2 | 0.39 | 0.87 | 93.3 | 43 | 289
CCN(CC)C(=O)c1ccc(/C(=C2\C[C@H]3CC[C@@H](C2)N3C)c2ccccc2)cc1 | 5.7 | 0.87 | 80 | 153 | 2910
CCN(CC)C(=O)c1ccc(C(=C2CC3CCC(C2)N3CCCc2ccccc2)c2ccccc2)cc1 | 0.56 | 0.88 | 13.3 | 112 | 104
CCN(CC)C(=O)c1ccc(/C(=C2/C[C@H]3CC[C@@H](C2)N3C)c2ccccc2)cc1 | 4.5 | 0.85 | 90 | 149 | 9730
CCN(CC)C(=O)c1ccc(C(=C2CC3CCC(C2)N3CCc2ccccc2)c2cccc(OC)c2)cc1 | 1.36 | 0.8 |  | 218 | 417
